# Screening results from PubChem BioAssay.
# Rpn11 block: Rpn11 (human) deubiquitinase inhibition. O00487. human 26S proteasome, Ub4-pepOG fluorescence polarization; 20S core pre-blocked with epoxomicin. inhibition, % at 20 µM. actives 0.59% (n = 360,000);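 active = inhibition at 20 µM, scaled to each plate's controls, above about 33%, limit read from the data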
# ABHD5-PLIN5 inh: inhibitors of human ABHD5-perilipin-5 interaction. Q00G26+Q8WTS1. Split G. princeps luciferase complementation, luminescence, 4 h. inhibition, % at 4 µM. actives 0.78% (n = 360,000). AID 602281;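 active = inhibition above the mean inhibition across every tested compound plus 3 SD, cut at about 22% in these data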;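 also: 0% = DMSO only wells and the 100% control is not disclosed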
# XiGFP reactiv: reactivates the inactive X chromosome in mouse fibroblasts; XiGFP mouse fibroblasts, % GFP-positive cells imaging, 3 d; cells co-treated with 5-aza-dC sensitizer; scaled so ellipticine positive control = 100%; activation, % at 7.58 µM; actives 0.055% (n = 360,000); AID 743238;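 active = mean normalized replicate activation at least 10% and every replicate at or above 10%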;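 also: 0% = median of on-plate neutral control wells and 100% = ellipticine 6 µM median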
#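 Schedule: 3 d treatment, 15 min room-temperature fixation; system: 68-5-11 XiGFP fibroblast line; buffer or medium: DMEM plus 5-aza-dC sensitizer; control set: ellipticine 6 µM positive control; compound: one concentration, pinned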
# Rin1-Abl PPI inh: inhibitors of human Rin1-Abl protein interaction; actives 0.4% (n = 360,000); inhibition, % at 7.35 µM; TR-FRET Rin1/Abl binding, biochemical; P00519+Q13671; in the data active = inhibition above about 5%, passing the limit was not always enough
# NadD inh: inhibitors of Staphylococcus aureus NadD; purified NadD enzyme, colorimetric absorbance read-out; inhibition, % at 20 µM; actives 0.78% (n = 360,000); in the data active = inhibition above about 26%
# Rpn11 inh conf: Rpn11 inhibition confirmation, single concentration; shares compounds with Rpn11 block; purified human 26S proteasome, Ub4-pepOG fluorescence polarization; proteasome pretreated with epoxomicin; inhibition, % at 20 µM; actives 29% (n = 1,900)
# MMP-2 counter: blocks human MMP-2, flagging nonselective RPN11 hits. shares compounds with Rpn11 block. recombinant MMP-2, FRET peptide cleavage fluorescence. inhibition, % at 20 µM. actives 4% (n = 1,900). AID 602330;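 also: human MMP-2 activated beforehand with APMA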
# Thrombin FP: counter-screen for RPN11 inhibitors: inhibition of bovine thrombin | bovine thrombin cleavage of Ub4-pepOG, fluorescence polarization | actives 13% (n = 1,900) | inhibition, % at 20 µM | shares compounds with Rpn11 block;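 active = mean inhibition at least 40% at 20 µM, or signal 3 deviations below plate average, so some actives read negative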;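 also: plate controls were thrombin with DMSO for no effect and buffer wells lacking thrombin for full effect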
# Target sequence (P00735 whole entry, looked up): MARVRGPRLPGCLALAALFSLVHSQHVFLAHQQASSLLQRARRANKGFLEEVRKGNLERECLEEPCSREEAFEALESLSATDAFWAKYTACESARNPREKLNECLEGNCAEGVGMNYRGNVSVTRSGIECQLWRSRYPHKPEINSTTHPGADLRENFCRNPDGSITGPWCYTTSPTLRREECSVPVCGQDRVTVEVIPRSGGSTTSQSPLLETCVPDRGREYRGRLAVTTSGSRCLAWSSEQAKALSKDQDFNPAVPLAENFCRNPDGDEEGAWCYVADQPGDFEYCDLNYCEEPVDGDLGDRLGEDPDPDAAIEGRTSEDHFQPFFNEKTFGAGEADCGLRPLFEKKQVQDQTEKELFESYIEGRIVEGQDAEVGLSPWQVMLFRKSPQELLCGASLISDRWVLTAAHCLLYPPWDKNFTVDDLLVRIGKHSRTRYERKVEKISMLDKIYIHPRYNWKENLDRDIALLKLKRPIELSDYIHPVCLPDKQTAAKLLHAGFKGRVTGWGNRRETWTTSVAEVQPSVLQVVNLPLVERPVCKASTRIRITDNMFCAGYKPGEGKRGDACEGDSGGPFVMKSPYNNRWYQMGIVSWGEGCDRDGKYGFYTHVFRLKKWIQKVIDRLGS
# Numbers without * were called inactive; . = no result given; + = active, no number. A selection: hits, their analogues and other compounds. The true share with any hit is near 1.9%. Rule as the data show it, unless noted: active = inhibition above about 40%; inactive = the rest.
SMILES,Rpn11 block,ABHD5-PLIN5 inh,XiGFP reactiv,Rin1-Abl PPI inh,NadD inh,Rpn11 inh conf,MMP-2 counter,Thrombin FP
COC(=O)C[C@@H]1CC[C@@H]2[C@H](COc3ccc(NC(=O)c4cccs4)cc3C(=O)N2C)O1,.,.,0.0,.,.,.,.,.
Cc1cc(C(=O)N/N=C/c2cc([N+](=O)[O-])ccc2O)c2ccccc2n1,9.3,-3.2,.,1.4,4.5,.,.,.
COc1ccc2c3c([nH]c2c1)[C@@H](CO)N(C(=O)Nc1c(C)noc1C)CC31CN(CC2CC2)C1,.,.,0.2,.,.,.,.,.
O=[N+]([O-])c1ccccc1/C=C/C=N/Nc1nc(N2CCCCC2)nc(N2CCCCC2)n1,-7.6,1.2,0.0,-0.2,13.8,.,.,.
Cc1cccc(NC(=O)/C(=C\c2ccco2)NC(=O)c2cccs2)c1,32.1*,12.2,.,-1.2,-1.3,3.9,-5.2,6.6
COc1cc(/C=C2\SC(=S)N(C(C(=O)O)c3ccccc3)C2=O)ccc1O (stereo not drawn),80.7*,-9.4,0.0,-0.8,4.4,56.0*,-15.2,73.2*
CN(C)c1ccc(C(=O)c2ccc(O)cc2O)cc1,-0.8,-9.6,.,-3.5,6.9,.,.,.
Cc1cc(-c2csc(NC(=O)c3cccc(S(=O)(=O)N(C)C)c3)n2)c(C)n1-c1ccccc1,37.3*,-3.8,0.4,0.1,48.7*,8.7,20.7,-5.6
CC(=O)N1CCc2cc(N=NC3=C(O)CCCC3=O)ccc21,55.9*,6.6,0.0,-10.8,-7.1,51.3*,-7.0,21.8
COCC(=O)N1CC2(C1)[C@@H](c1ccc(C3=CCCC3)cc1)[C@H](CO)N2C(=O)COC,.,.,0.0,.,.,.,.,.
COc1ccc(S(=O)(=O)N[C@@H]2C=C[C@H](CC(=O)N3CCC(Cc4ccccc4)CC3)O[C@@H]2CO)cc1,.,.,-0.1,.,.,.,.,.
CC(=O)N1CCN(c2cc(N3CCCC3)c(F)cc2[N+](=O)[O-])CC1,3.1,2.8,0.1,-8.8,0.0,.,.,.
Oc1c(Cl)cc(Cl)c2cccnc12,53.5*,-3.2,0.4,5.7,6.7,26.1,30.2,-8.3
O=C(O)c1cccc2[nH]c(C(F)(F)F)nc12,5.6,-4.2,.,-0.2,-3.8,.,.,.
Cc1nc(/N=C(\N)NC(=O)c2ccccc2)nc2ccccc12,3.3,-0.4,.,-1.1,2.8,.,.,.
N#C/C(=C\c1ccc(OC(=O)c2ccc(Br)s2)cc1)c1nc2ccccc2[nH]1,58.0*,9.3,0.0,-2.4,30.0,-8.5,-12.8,-21.9
CCOc1ccc(C2C(C(=O)c3ccc(C)o3)=C(O)C(=O)N2c2nc(C)c(C(=O)OC)s2)cc1 (stereo not drawn),41.9*,-14.5,0.2,-1.2,12.5,-17.4,-56.2,-7.4
O=c1nc(/C=C/c2cccn2-c2ccc([N+](=O)[O-])cc2)cc(C(F)(F)F)[nH]1,40.2*,-4.2,0.0,5.0,1.2,28.6,18.0,14.9
CCn1c(N2CCN(CC(=O)c3c(C)n(C)c4ccc(OC)cc34)CC2)nc2c1c(=O)[nH]c(=O)n2C,-2.4,-3.2,0.3,-4.4,-1.6,.,.,.
CC(=O)N1[C@@H]2CN(S(C)(=O)=O)C[C@H]1C2c1ccccc1 (stereo partly drawn),.,.,0.2,.,.,.,.,.
Oc1ccc(C[C@H]2CN([C@@H](Cc3ccccc3)CN3CCC[C@@H]3CN3C(=S)NC[C@@H]3Cc3ccccc3)C(=S)N2CC2CCCCC2)cc1,-0.2,5.4,-0.1,1.9,21.7,.,.,.
CC(=O)C1=C(O)C2(C)c3c(O)c(C)c(O)c(C(C)=O)c3OC2CC1=O (stereo not drawn),53.6*,5.8,-0.1,2.5,1.1,69.2*,11.6,90.7*
O=C(CCN1C(=O)/C(=C/c2cccs2)SC1=S)Nc1cccc(C(=O)O)c1,41.7*,-5.2,-0.1,0.9,5.7,47.0*,-6.3,51.3*
CN(C)c1ccc(N=Cc2nc(-c3ccccc3)oc2OC(=O)c2ccccc2)cc1,48.2*,-0.5,0.0,0.5,2.1,48.6*,-0.2,+
